Results on two molecules are retold here after ChEMBL document CHEMBL5113395, “Azetidin-2-one-based small molecules as dual hHDAC6/HDAC8 inhibitors: Investigation of their mechanism of action and impact of dual inhibition profile on cell viability” (Eur J Med Chem, 2022).

Series [1] can be described thus: Toxicity in zebrafish AB embryos assessed as tolerance at 25 to 75 uM measured after 24 hrs. The following applies: Danio rerio, in vivo.
A short description of series [2]: Metabolic stability in rat liver microsome assessed as apparent decay constant at 5 uM in presence of NADPH incubated up to 60 mins by HPLC analysis. It counts as ADME. The following applies: liver microsomes. The procedure, abridged: (§1)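 Compound (in MeCN) at 5 μM incubated at 37 °C in 100 mM phosphate buffer pH 7.4 with 0.5 mg/mL liver microsomal protein (rat, mouse or human). CYP reactions started with NADPH-generating system (2 mM NADPH, glucose-6-phosphate, G6P dehydrogenase, MgCl2). Stopped with MeCN at intervals over 0–60 min. Remaining parent quantified by HPLC-UV at 254 nm. Ln % recovery vs time fitted to first-order decay. Triplicate incubations.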

Series [3] in a line: Chemical stability of compound in PBS at pH 7.4 incubated for 24 hrs at 40 degreeC by HPLC/UV/DAD analysis. It counts as physicochemical. The following applies: read-out: Stability.
A short description of series [4]: Metabolic stability in mouse liver microsome assessed as half life at 5 uM in presence of NADPH incubated up to 60 mins by HPLC analysis. It counts as ADME. The conditions noted are these: liver microsomes. The procedure, abridged:
(§2)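 Compound in MeCN was incubated at 5 µM and 37 °C in 100 mM phosphate buffer pH 7.4 with 0.5 mg/mL human or mouse liver microsomal protein. Reactions were started with an NADPH-regenerating system (2 mM NADPH, glucose-6-phosphate, G6PDH, MgCl2) and stopped with MeCN over 0–60 min. Remaining compound was measured by HPLC-UV at 254 nm, in triplicate, with first-order decay fitting.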
(In general: Liver microsomes are vesicles of endoplasmic reticulum, rich in cytochrome P450 enzymes.)

Series [5] in a line: Metabolic stability in mouse liver microsome assessed as intrinsic clearance at 5 uM measured per mg protein in presence of NADPH incubated up to 60 mins by HPLC analysis. The following applies: microsomes, 1 h. It counts as ADME. The procedure, abridged: as §1
The nature of series [6]: Chemical stability of compound in PBS at pH 7.4 measured after 24 hrs by HPLC/UV/DAD analysis. It counts as physicochemical. The conditions noted are these: read-out: Stability. In outline:
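DMSO stock (10 mM) was diluted to 250 µM (2.5% DMSO) in 50 mM PBS, pH 7.4, and kept 24 h at 25 °C with shaking. Peak area at 24 h versus T0 was measured by HPLC/UV/DAD at 254 nm, in triplicate. Stress tests used a methanol solution heated at 40 °C for 24 h, or 24 h under UV 254 nm.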

The nature of series [7]: Metabolic stability in rat liver microsome assessed as half life at 5 uM in presence of NADPH incubated up to 60 mins by HPLC analysis. It is filed as ADME. The conditions noted are these: liver microsomes. The procedure, abridged:
as §1

Series [8] is described as follows: Metabolic stability in human liver microsome assessed as apparent decay constant at 5 uM in presence of NADPH incubated up to 60 mins by HPLC analysis. It is filed as ADME. The following applies: microsomes, 1 h. The procedure, abridged: as §2
A short description of series [9]: Metabolic stability in human liver microsome assessed as intrinsic clearance at 5 uM measured per mg protein in presence of NADPH incubated up to 60 mins by HPLC analysis. The conditions noted are these: microsomes, 1 h. It is filed as ADME. The procedure, abridged:
as §2

Series [10] in a line: Chemical stability of compound in PBS at pH 7.4 incubated for 24 hrs under UV 254 nm stress condition by HPLC/UV/DAD analysis. The following applies: read-out: Stability. It counts as physicochemical.
Series [11] can be described thus: Octanol-water partition coefficient, log P of the compound by HPLC analysis. It is filed as physicochemical. The procedure, abridged: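 Stock of 0.005 M in MeOH, diluted serially in MeOH to build a calibration curve. Compound partitioned between water and n-octanol. LogP taken from the n-octanol/water phase ratio against the calibration curve, quantified by the RP-18 HPLC method at 254 nm.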

A short description of series [12]: Cardiotoxicity in Langendorff-perfused Wistar rat heart assessed as effect on HR at 0.1 uM by ECG analysis (reference value: 252.3 +/-10.1 bpm). It is filed as toxicity, tissue-based.
Series [13] is described as follows: Cardiotoxicity in Langendorff-perfused Wistar rat heart assessed as effect on PQ interval time at 10 uM by ECG analysis (reference value: 45.4+/-3.9 milliseconds). It counts as toxicity, tissue-based.
Series [14] can be described thus: Cardiotoxicity in Langendorff-perfused Wistar rat heart assessed as effect on QT interval time at 0.1 uM by ECG analysis (reference value: 66.1+/-1.1 milliseconds). It is filed as toxicity, tissue-based.
Series [15] can be described thus: Cardiotoxicity in Langendorff-perfused Wistar rat heart assessed as effect on HR at 0.01 uM by ECG analysis (reference value: 252.3 +/-10.1 bpm). It counts as toxicity, tissue-based.
Series [16] is described as follows: Cardiotoxicity in Langendorff-perfused Wistar rat heart assessed as effect on QRS interval time at 0.01 uM by ECG analysis (reference value: 13.3+/-0.6 milliseconds). It is filed as toxicity, tissue-based.
Series [17] is described as follows: Cardiotoxicity in Langendorff-perfused Wistar rat heart assessed as effect on PQ interval time at 0.1 uM by ECG analysis (reference value: 45.4+/-3.9 milliseconds). It counts as toxicity, tissue-based.
A short description of series [18]: Cardiotoxicity in Langendorff-perfused Wistar rat heart assessed as effect on PQ interval time at 1 uM by ECG analysis (reference value: 45.4+/-3.9 milliseconds). It is filed as toxicity, tissue-based.
Series [19] is described as follows: Cardiotoxicity in Langendorff-perfused Wistar rat heart assessed as effect on QT interval time at 10 uM by ECG analysis (reference value: 66.1+/-1.1 milliseconds). It counts as toxicity, tissue-based.
Series [20] is described as follows: Cardiotoxicity in Langendorff-perfused Wistar rat heart assessed as effect on QRS interval time at 0.1 uM by ECG analysis (reference value: 13.3+/-0.6 milliseconds). It counts as toxicity, tissue-based.
Series [21] in a line: Cardiotoxicity in Langendorff-perfused Wistar rat heart assessed as effect on QRS interval time at 1 uM by ECG analysis (reference value: 13.3+/-0.6 milliseconds). It counts as toxicity, tissue-based.
A short description of series [22]: Cardiotoxicity in Langendorff-perfused Wistar rat heart assessed as effect on RR time at 1 uM by ECG analysis (reference value: 239.5+/-9.2 milliseconds). It counts as toxicity, tissue-based.
Series [23] is described as follows: Cardiotoxicity in Langendorff-perfused Wistar rat heart assessed as effect on QTc interval time at 0.1 uM by ECG analysis (reference value: 66.4+/-1.3 milliseconds). It counts as toxicity, tissue-based.
Series [24] is described as follows: Cardiotoxicity in Langendorff-perfused Wistar rat heart assessed as effect on RR time at 0.01 uM by ECG analysis (reference value: 239.5+/-9.2 milliseconds). It counts as toxicity, tissue-based.
Another series has as its system B cell. As to the kind of experiment: Cytotoxicity against patient derived human B cells. It is filed as toxicity, cell-based.
Series [25] can be described thus: Cardiotoxicity in Langendorff-perfused Wistar rat heart assessed as effect on HR at 1 uM by ECG analysis (reference value: 252.3 +/-10.1 bpm). It is filed as toxicity, tissue-based.
A short description of series [26]: Cardiotoxicity in Langendorff-perfused Wistar rat heart assessed as effect on QT interval time at 0.01 uM by ECG analysis (reference value: 66.1+/-1.1 milliseconds). It counts as toxicity, tissue-based.
A short description of series [27]: Cardiotoxicity in Langendorff-perfused Wistar rat heart assessed as effect on HR at 10 uM by ECG analysis (reference value: 252.3 +/-10.1 bpm). It counts as toxicity, tissue-based.
Series [28] can be described thus: Cardiotoxicity in Langendorff-perfused Wistar rat heart assessed as effect on QTc interval time at 0.01 uM by ECG analysis (reference value: 66.4+/-1.3 milliseconds). It counts as toxicity, tissue-based.
Series [29] can be described thus: Cardiotoxicity in Langendorff-perfused Wistar rat heart assessed as effect on QTc interval time at 1 uM by ECG analysis (reference value: 66.4+/-1.3 milliseconds). It is filed as toxicity, tissue-based.

The term half-life denotes the time needed for the level to fall by half in the phase considered. As a reminder, the logP is a log measure of how a compound divides between an organic and an aqueous phase. On to `O=C(NO)c1ccc(CNC(=O)N2CCC(N3C(=O)[C@H](c4ccccc4)[C@H]3c3ccccc3)CC2)cc1` (racemic), for which the Activity result in series [1] is “Non-Toxic”. In [2], the k el at 1 h, 5 µM is 0.000135 s⁻¹. The remaining at 24 h in series [3] turned out to be 100%; in series [6], 73%; in series [10] it was 100%. Besides, the half-life at 5 µM turned out to be 1.07 h in series [4] and 1.43 h in series [7]. Also, the CLH in series [5] came out at 35.38 µL/min; in [9], 32.28 µL/min. The K in series [8] amounted to 0.0129 min⁻¹. For the same molecule, in [11], the log partition coefficient (logP) is 2.75.
Regarding `O=C(NO)c1ccc(CNC(=O)N2CCC(N3CC(c4ccccc4)(c4ccccc4)C3=O)CC2)cc1`, the Activity was 258.4 bpm in series [12]; “Non-Toxic” in [1]; 251.2 bpm in [15]; “Non-Toxic” in the series on B cell; 252 bpm in series [25]; 248.4 bpm in series [27]. Besides, the Time in [13] is listed as 47.5 ms; in series [14] it was 66.1 ms; in [16], 12.8 ms; in series [17], 44.9 ms; in [18], 46.2 ms; in series [19], 68.5 ms. The Time is on record as 13.1 ms in series [20]; 13.9 ms in series [21]; 237.2 ms in series [22]; 68.2 ms in [23]; 239.8 ms in series [24]; 66.7 ms in [26]. The Time in [28] turned out to be 66.9 ms; in series [29], 68.9 ms. The k el at 1 h, 5 µM in [2] is 0.000118 s⁻¹. For the same molecule, the remaining at 24 h turned out to be 94% in series [3], 75% in series [6] and 100% in [10]. Further, the half-life at 5 µM in [4] was 1.12 h; in [7], 1.63 h. Also, the CLH was 33.63 µL/min in [5] and 90.5 µL/min in [9]. Moreover, the K in series [8] came out at 0.0362 min⁻¹. In addition, the logP in [11] stood at 2.78.
